Data taken from ChEMBL document CHEMBL4033757, “Efficient Divergent Synthesis of New Immunostimulant 4″-Modified α-Galactosylceramide Analogues” (ACS Med Chem Lett, 2017).
The source made the active and inactive calls.

Key:
Mus musculus [1] = assay: Immunostimulatory activity in C57BL/6 mouse assessed as induction of IL-4 levels in serum at 2.0 x 10^-4 […], ip measured after 4 hrs by ELISA; type: functional, organism-based
Method in brief: (§1)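 C57BL/6 mice dosed intraperitoneally with 5 μg glycolipid per animal (stated as 2.0 × 10–4 […]). Serum collected and cytokines quantified by ELISA: IFN-γ at 16 h post-injection, IL-4 at 4 h post-injection.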

Mus musculus [2] = assay: Immunostimulatory activity in C57BL/6 mouse assessed as induction of IFNgamma levels in serum at 2.0 x 10^-4 […], ip measured after 16 hrs by ELISA; type: functional, organism-based; method in brief: as §1
iNKT = assay: Immunostimulatory activity in human iNKT cells cocultured with HeLa CD1d cells assessed as induction of IFNgamma levels at 0.01 to 1 nM after 24 hrs by ELISA; type: functional, cell-based
Method in brief: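 Human iNKT cells cocultured with HeLa cells expressing CD1d plus glycolipid at varying concentrations. After 24 h incubation, IFN-γ in the culture measured by ELISA.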

Measured: Activity

CCCCCCCCCCCCCCCCCCCCCCCCCC(=O)N[C@@H](CO[C@H]1O[C@H](CO)[C@H](OC(=O)Nc2cccc3ccccc23)[C@H](O)[C@H]1O)[C@H](O)[C@H](O)CCCCCCCCCCCCCC
active: all assays above

CCCCCCCCCCCCCCCCCCCCCCCCCC(=O)N[C@@H](CO[C@H]1O[C@H](CO)[C@H](OCc2ccc(Cl)cc2)[C@H](O)[C@H]1O)[C@H](O)[C@H](O)CCCCCCCCCCCCCC
active: all assays above

CCCCCCCCCCCCCCCCCCCCCCCCCC(=O)N[C@@H](CO[C@H]1O[C@H](CO)[C@H](O)[C@H](O)[C@H]1O)[C@H](O)[C@H](O)CCCCCCCCCCCCCC
active: all assays above

CCCCCCCCCCCCCCCCCCCCCCCCCC(=O)N[C@@H](CO[C@H]1O[C@H](CO)[C@H](OC)[C@H](O)[C@H]1O)[C@H](O)[C@H](O)CCCCCCCCCCCCCC
active: all assays above

C=C1[C@@H](CO)O[C@H](OC[C@H](NC(=O)CCCCCCCCCCCCCCCCCCCCCCCCC)[C@H](O)[C@H](O)CCCCCCCCCCCCCC)[C@H](O)[C@H]1O
active: all assays above

CCCCCCCCCCCCCCCCCCCCCCCCCC(=O)N[C@@H](CO[C@H]1O[C@H](CO)[C@@H](NC(=O)Nc2cccc3ccccc23)[C@H](O)[C@H]1O)[C@H](O)[C@H](O)CCCCCCCCCCCCCC
active: all assays above
